Experimental data from ChEMBL document CHEMBL3351359, “Design and synthesis of novel 2,4-diaryl-5H-indeno[1,2-b]pyridine derivatives, and their evaluation of topoisomerase inhibitory activity and cytotoxicity” (Bioorg Med Chem, 2015).

Tests used:
[1] = biological target: T1, DNA topoisomerase 1 (Homo sapiens) (UniProt P11387); assay: Inhibition of human recombinant topoisomerase-1 assessed as conversion of super-coiled plasmid DNA pBR322 to relaxed DNA at 100 uM after 30 mins by ethidium bromide staining-based agarose gel electrophoresis relative to camptothecin
T1 sequence (whole entry): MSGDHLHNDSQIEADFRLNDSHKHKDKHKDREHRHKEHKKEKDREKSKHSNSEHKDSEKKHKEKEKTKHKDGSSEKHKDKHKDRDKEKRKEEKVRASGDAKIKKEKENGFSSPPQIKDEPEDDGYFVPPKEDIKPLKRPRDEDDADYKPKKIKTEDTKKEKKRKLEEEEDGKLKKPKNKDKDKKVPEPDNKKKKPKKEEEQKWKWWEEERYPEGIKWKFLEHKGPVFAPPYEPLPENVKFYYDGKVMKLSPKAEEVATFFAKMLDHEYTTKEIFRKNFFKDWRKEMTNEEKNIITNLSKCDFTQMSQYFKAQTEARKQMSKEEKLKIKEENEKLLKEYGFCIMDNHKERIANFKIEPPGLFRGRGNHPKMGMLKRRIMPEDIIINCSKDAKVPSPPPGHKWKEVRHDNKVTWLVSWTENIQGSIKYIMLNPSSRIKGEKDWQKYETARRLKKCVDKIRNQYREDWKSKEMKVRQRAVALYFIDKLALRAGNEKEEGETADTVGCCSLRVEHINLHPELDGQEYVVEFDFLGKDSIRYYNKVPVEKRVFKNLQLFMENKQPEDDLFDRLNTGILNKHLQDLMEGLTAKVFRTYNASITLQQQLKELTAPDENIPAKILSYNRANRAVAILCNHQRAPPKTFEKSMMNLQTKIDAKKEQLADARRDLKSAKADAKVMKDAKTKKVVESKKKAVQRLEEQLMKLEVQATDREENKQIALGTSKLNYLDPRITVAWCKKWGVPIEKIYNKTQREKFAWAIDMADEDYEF

[2] = biological target: T1, DNA topoisomerase 1 (Homo sapiens); assay: Inhibition of human recombinant topoisomerase-1 assessed as conversion of super-coiled plasmid DNA pBR322 to relaxed DNA at 100 uM after 30 mins by ethidium bromide staining-based agarose gel electrophoresis (reference value: 62.9%)
Summary of the method: (§1)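 Relaxation of supercoiled pBR322 (100 ng) by 0.4 units recombinant human topo I, with or without compound (20 mM DMSO stocks), for 30 min at 37 °C. Buffer: 10 mM Tris-HCl pH 7.9, 150 mM NaCl, 0.1% BSA, 1 mM spermidine, 5% glycerol. Stopped with sarcosyl. Run on 1% agarose in TAE at 15 V for 7 h, stained with ethidium bromide, bands quantified under UV.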

[3] = biological target: DNA topoisomerase 2-alpha (Homo sapiens) (UniProt P11388); assay: Inhibition of human recombinant topoisomerase-2 alpha assessed as conversion of super-coiled plasmid DNA pBR322 to relaxed DNA at 100 uM after 30 mins by ethidium bromide staining-based agarose gel electrophoresis (reference value: 87.8%)
DNA topoisomerase 2-alpha (Homo sapiens), sequence (P11388 whole entry): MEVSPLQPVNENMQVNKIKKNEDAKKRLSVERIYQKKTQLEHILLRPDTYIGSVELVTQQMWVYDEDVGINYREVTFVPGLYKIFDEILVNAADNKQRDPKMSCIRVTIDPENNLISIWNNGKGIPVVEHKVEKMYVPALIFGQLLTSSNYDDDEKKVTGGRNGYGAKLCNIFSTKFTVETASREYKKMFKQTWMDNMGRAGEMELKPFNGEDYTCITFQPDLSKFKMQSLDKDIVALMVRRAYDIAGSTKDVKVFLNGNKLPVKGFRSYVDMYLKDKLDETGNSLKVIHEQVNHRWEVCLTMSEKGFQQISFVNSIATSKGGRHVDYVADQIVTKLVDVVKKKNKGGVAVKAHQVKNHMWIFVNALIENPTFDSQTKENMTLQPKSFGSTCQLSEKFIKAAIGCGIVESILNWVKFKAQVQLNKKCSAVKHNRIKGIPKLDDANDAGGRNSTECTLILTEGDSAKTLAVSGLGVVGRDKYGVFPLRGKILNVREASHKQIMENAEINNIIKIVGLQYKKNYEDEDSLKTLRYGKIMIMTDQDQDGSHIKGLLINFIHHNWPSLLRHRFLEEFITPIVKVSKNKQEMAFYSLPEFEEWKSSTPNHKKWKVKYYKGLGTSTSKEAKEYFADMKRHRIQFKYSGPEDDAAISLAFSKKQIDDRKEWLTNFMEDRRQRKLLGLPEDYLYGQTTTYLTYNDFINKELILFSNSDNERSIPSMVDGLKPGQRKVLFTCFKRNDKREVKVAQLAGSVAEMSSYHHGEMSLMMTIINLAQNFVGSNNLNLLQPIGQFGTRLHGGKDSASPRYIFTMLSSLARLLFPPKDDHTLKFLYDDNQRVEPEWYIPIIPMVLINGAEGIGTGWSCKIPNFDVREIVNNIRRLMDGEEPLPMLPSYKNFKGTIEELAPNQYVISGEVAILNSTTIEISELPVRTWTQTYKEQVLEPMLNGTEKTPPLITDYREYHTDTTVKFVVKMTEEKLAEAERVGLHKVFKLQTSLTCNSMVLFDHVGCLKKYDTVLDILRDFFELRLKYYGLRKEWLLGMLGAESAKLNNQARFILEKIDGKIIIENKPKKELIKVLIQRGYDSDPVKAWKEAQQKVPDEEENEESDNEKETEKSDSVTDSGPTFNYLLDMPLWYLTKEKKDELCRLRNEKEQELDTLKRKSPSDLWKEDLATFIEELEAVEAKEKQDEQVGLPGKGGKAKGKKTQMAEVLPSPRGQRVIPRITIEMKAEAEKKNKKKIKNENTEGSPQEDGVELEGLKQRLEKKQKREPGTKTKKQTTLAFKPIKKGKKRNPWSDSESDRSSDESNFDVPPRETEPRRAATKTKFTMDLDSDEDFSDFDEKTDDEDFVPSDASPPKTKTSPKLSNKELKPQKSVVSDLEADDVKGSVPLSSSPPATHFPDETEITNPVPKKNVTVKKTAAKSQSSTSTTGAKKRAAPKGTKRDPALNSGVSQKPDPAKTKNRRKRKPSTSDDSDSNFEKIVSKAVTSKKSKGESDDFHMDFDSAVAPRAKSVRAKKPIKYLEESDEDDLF
Summary of the method: (§2)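 Supercoiled pBR322 (200 ng) incubated with 1 unit human topo IIα, with or without compound, for 30 min at 30 °C. Buffer: 10 mM Tris-HCl pH 7.9, 50 mM NaCl, 5 mM MgCl2, 1 mM EDTA, 1 mM ATP, 15 μg/mL BSA. Stopped with EDTA. Run on 1% agarose in TAE at 25 V for 4 h, stained with ethidium bromide, supercoiled DNA quantified under UV.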

[4] = biological target: DNA topoisomerase 2-alpha (Homo sapiens) (UniProt P11388); assay: Inhibition of human recombinant topoisomerase-2 alpha assessed as conversion of super-coiled plasmid DNA pBR322 to relaxed DNA at 100 uM after 30 mins by ethidium bromide staining-based agarose gel electrophoresis relative to etoposide
DU-145 = assay: Cytotoxicity against human DU145 cells after 2 days by CCK-8 assay; type: functional, cell-based; details: DU-145, 48 h
Summary of the method: (§3)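 Cells seeded at 2~4 × 10^4 per well, grown overnight in medium with 10% FBS at 37 °C, 5% CO2. On day 2, after 4 h FBS starvation, medium replaced with medium containing graded compound concentrations. On day 4, CCK-8 added for 4 h, then absorbance read at 450 nm. IC50 from four-parameter logistic fit. Mean ± S.D. of three experiments, each run in triplicate.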

[5] = biological target: DNA topoisomerase 2-alpha (Homo sapiens) (UniProt P11388); assay: Inhibition of human recombinant topoisomerase-2 alpha assessed as conversion of super-coiled plasmid DNA pBR322 to relaxed DNA at 20 uM after 30 mins by ethidium bromide staining-based agarose gel electrophoresis (reference value: 46.7%); summary of the method: as §2
[6] = Cytotoxicity against human HCT15 cells after 2 days by CCK-8 assay; type: functional, cell-based; details: HCT-15, 48 h; summary of the method: as §3
MCF7 = assay: Cytotoxicity against human MCF7 cells after 2 days by CCK-8 assay; type: functional, cell-based; details: MCF7, 48 h; summary of the method: as §3
[7] = biological target: T1, DNA topoisomerase 1 (Homo sapiens); assay: Inhibition of human recombinant topoisomerase-1 assessed as conversion of super-coiled plasmid DNA pBR322 to relaxed DNA at 20 uM after 30 mins by ethidium bromide staining-based agarose gel electrophoresis (reference value: 19.6%); summary of the method: as §1
[8] = biological target: DNA topoisomerase 2-alpha (Homo sapiens) (UniProt P11388); assay: Inhibition of human recombinant topoisomerase-2 alpha assessed as conversion of super-coiled plasmid DNA pBR322 to relaxed DNA at 100 uM after 30 mins by ethidium bromide staining-based agarose gel electrophoresis (reference value: 83.7%); summary of the method: as §2
[9] = biological target: DNA topoisomerase 2-alpha (Homo sapiens) (UniProt P11388); assay: Inhibition of human recombinant topoisomerase-2 alpha assessed as conversion of super-coiled plasmid DNA pBR322 to relaxed DNA at 20 uM after 30 mins by ethidium bromide staining-based agarose gel electrophoresis (reference value: 42.1%); summary of the method: as §2
HeLa = assay: Cytotoxicity against human HeLa cells after 2 days by CCK-8 assay; type: functional, cell-based; details: 48 h; summary of the method: as §3
[10] = biological target: T1, DNA topoisomerase 1 (Homo sapiens); assay: Inhibition of human recombinant topoisomerase-1 assessed as conversion of super-coiled plasmid DNA pBR322 to relaxed DNA at 100 uM after 30 mins by ethidium bromide staining-based agarose gel electrophoresis (reference value: 51.5%); summary of the method: as §1
[11] = biological target: T1, DNA topoisomerase 1 (Homo sapiens); assay: Inhibition of human recombinant topoisomerase-1 assessed as conversion of super-coiled plasmid DNA pBR322 to relaxed DNA at 20 uM after 30 mins by ethidium bromide staining-based agarose gel electrophoresis (reference value: 25.9%); summary of the method: as §1
[12] = biological target: T1, DNA topoisomerase 1 (Homo sapiens); assay: Inhibition of human recombinant topoisomerase-1 assessed as conversion of super-coiled plasmid DNA pBR322 to relaxed DNA at 100 uM after 30 mins by ethidium bromide staining-based agarose gel electrophoresis (reference value: 45.2%); summary of the method: as §1
[13] = biological target: DNA topoisomerase 2-alpha (Homo sapiens) (UniProt P11388); assay: Inhibition of human recombinant topoisomerase-2 alpha assessed as conversion of super-coiled plasmid DNA pBR322 to relaxed DNA at 20 uM after 30 mins by ethidium bromide staining-based agarose gel electrophoresis (reference value: 20.2%); summary of the method: as §2
[14] = biological target: DNA topoisomerase 2-alpha (Homo sapiens) (UniProt P11388); assay: Inhibition of human recombinant topoisomerase-2 alpha assessed as conversion of super-coiled plasmid DNA pBR322 to relaxed DNA at 100 uM after 30 mins by ethidium bromide staining-based agarose gel electrophoresis (reference value: 32.4%); summary of the method: as §2

Row | SMILES | Ratio [1] | inhibition [2] | inhibition [3] | Ratio [4] | inhibition [5] | inhibition [7] | inhibition [8] | inhibition [9] | inhibition [10] | inhibition [11] | inhibition [12] | inhibition [13] | inhibition [14] | IC50 (DU-145) | IC50 [6] | IC50 (MCF7) | IC50 (HeLa)
1 | c1ccc2c(c1)Cc1c(-c3ccoc3)cc(-c3ccsc3)nc1-2 | < 0.2 |  |  | 1.15 |  |  | 95.9% | 10.9% | 1.2% |  |  |  |  | > 50 µM | 20.6 µM | > 50 µM | > 50 µM
2 | c1ccc(-c2cc(-c3ccco3)nc3c2Cc2ccccc2-3)nc1 | 0.65 | 40.7% | 100% | 1.14 | 100% | 0.5% |  |  |  |  |  |  |  | > 50 µM | 8.5 µM | 3.08 µM | 4.13 µM
3 | c1ccc2c(c1)Cc1c(-c3ccsc3)cc(-c3ccsc3)nc1-2 | 1.45 | 90.9% | 100% | 1.14 | 0% | 2.9% |  |  |  |  |  |  |  | > 50 µM | 16.4 µM | > 50 µM | 
4 | c1csc(-c2cc(-c3ccsc3)c3c(n2)-c2ccccc2C3)c1 | < 0.2 | 10.1% | 100% | 1.14 | 0% |  |  |  |  |  |  |  |  | > 50 µM | > 50 µM | > 50 µM | 
5 | c1ccc(-c2cc(-c3ccco3)nc3c2Cc2ccccc2-3)cc1 | 0.91 |  |  | 0.58 |  |  |  |  |  | 5.7% | 41.3% |  | 18.7% | 7.74 µM | 16.6 µM | > 50 µM | 5.22 µM
6 | c1ccc(-c2cc(-c3ccsc3)nc3c2Cc2ccccc2-3)cc1 | < 0.2 | 0.5% | 72.5% | 0.83 | 0% |  |  |  |  |  |  |  |  | > 50 µM | > 50 µM | > 50 µM | 
7 | c1csc(-c2cc(-c3ccoc3)c3c(n2)-c2ccccc2C3)c1 | < 0.2 |  |  | 1.19 |  |  | 100% | 66.7% | 1.7% |  |  |  |  | 37.3 µM | 34.6 µM | > 50 µM | > 50 µM
8 | c1ccc(-c2cc(-c3cccs3)c3c(n2)-c2ccccc2C3)nc1 |  |  |  |  |  |  |  |  |  | 12% | 58.5% |  | 9% | 6.7 µM | 9.1 µM | 11 µM | 20.5 µM

Continued, in another order:

Row | Ratio [1] | inhibition [2] | inhibition [3] | Ratio [4] | inhibition [5] | inhibition [7] | inhibition [8] | inhibition [9] | inhibition [10] | inhibition [11] | inhibition [12] | inhibition [13] | inhibition [14] | SMILES | IC50 (DU-145) | IC50 [6] | IC50 (MCF7) | IC50 (HeLa)
9 | 0.83 | 52.5% | 100% | 1.14 | 0% | 1.5% |  |  |  |  |  |  |  | c1coc(-c2cc(-c3ccoc3)c3c(n2)-c2ccccc2C3)c1 | > 50 µM | 20.2 µM | > 50 µM | 
10 | < 0.2 |  |  | 1 |  |  | 84.1% | 68.5% | 2.8% |  |  |  |  | c1coc(-c2cc(-c3ccsc3)nc3c2Cc2ccccc2-3)c1 | > 50 µM | 31.6 µM | > 50 µM | > 50 µM
11 | 0.85 |  |  | 1.38 |  |  |  |  |  | 6.4% | 38.2% | 15% | 44.6% | c1coc(-c2cc(-c3ccco3)c3c(n2)-c2ccccc2C3)c1 | 20.6 µM | > 50 µM | 5.4 µM | 8.14 µM
12 | 1.69 |  |  | 1.25 |  |  |  |  |  | 3.9% | 76.3% | 14.6% | 40.5% | c1coc(-c2cc(-c3cccs3)nc3c2Cc2ccccc2-3)c1 | 6.71 µM | 37.7 µM | 4.11 µM | 3.2 µM
13 | < 0.2 |  |  | 1 |  |  | 83.9% | 79.6% | 2% |  |  |  |  | c1coc(-c2cc(-c3cccs3)c3c(n2)-c2ccccc2C3)c1 | > 50 µM | 23.6 µM | > 50 µM | > 50 µM
14 | < 0.2 |  |  | 1.19 |  |  | 100% | 93% | 0% |  |  |  |  | c1coc(-c2cc(-c3ccsc3)c3c(n2)-c2ccccc2C3)c1 | > 50 µM | > 50 µM | > 50 µM | > 50 µM
